For this experiment, the species on record is Homo sapiens. Kind of experiment: Inhibition of arachidonic acid (AA) induced human platelet aggregation. The format is functional. The method, boiled down: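 Human PRP (pH 7.6; 200g, 15 min at room temperature) with platelet counts matched. Compound in DMSO-ethanol given 5 min before 1 mM arachidonic acid, with a solvent control. Aggregation followed by Born light-transmission aggregometry, IC50 derived from the aggregation traces. At least four repeats, each with platelets from a different donor.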

SODIUM NITROPRUSSIDE: the IC50 (usually the concentration at which inhibition is half-maximal) was 1000 nM.

Values taken from ChEMBL document CHEMBL1125545, “4-Methyl-3-(arylsulfonyl)furoxans: a new class of potent inhibitors of platelet aggregation” (J Med Chem, 1992).
